# Experimental data taken from article PMC2824925 (Clinical pharmacology and therapeutics, 2009).
# Entries after “also recorded” stand apart in the source; their conditions may differ. *1 amine or outer side, *2 acyl side, *3 side chain or, on linkers, in order; H or OH if unused. Where a SMILES comes first, the peptide text is derived from it. Bridges are numbered along the chain shown (N, C = ends). [ ]: non-standard residue; d: D form. The star is where a group is joined. hTyr(3S-OH,4S-OH,3'-OSO3H) = N[C@H](C(=O)O)[C@H](O)[C@@H](O)c1ccc(O)c(OS(=O)(=O)O)c1; Orn(4R-OH,5R-OH) = O=C([C@H](C[C@@H](O)[C@@H](O)N[*:3])N[*:1])[*:2]; Pro(3S-OH,4S-Me) = C[C@H]1CN[C@H](C(=O)O)[C@H]1O; X1 = CCCCCOc1ccc(-c2cc(-c3ccc(C(=O)*)cc3)no2)cc1; Gln(3R-OH) = NC(=O)C[C@@H](O)[C@H](N)C(=O)O; Hyp = O=C(O)[C@@H]1C[C@@H](O)CN1
# How the values were obtained:
# [1] = adults, cited from earlier work
# [2] = febrile neutropenic pediatric patients, Phase I; cited from earlier work
# [3] = Plasma pharmacokinetics of repeat-dose intravenous micafungin in young infants; format: in vivo, human; settings: for AUC(0-t): log-linear method; for Vd: Vdss/wt
# In short: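 Infants aged >48 h to day of life 120 with suspected candidaemia or invasive candidiasis got test compound by 1-h IV infusion every 24 h. Blood samples (50–100 μl; ≤500 μl total, away from infusion site) were taken around the day-4 dose: pre-dose, end of infusion, and 2–4, 8–12 and 20–24 h. Plasma was measured by LC-MS/MS (LLOQ 0.05 μg/ml). Analysis was non-compartmental: CLss = dose/AUC0–24, AUC by log-linear method, observed Tmax.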
# [4] = Safety and tolerability of repeat-dose micafungin in young infants; format: in vivo, human
# In short: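 Multicentre open-label study: 7 mg/kg/day (≥1,000 g) or 10 mg/kg/day (<1,000 g) by 1-h IV infusion every 24 h for 4–5 days. Safety set: infants given ≥1 dose. Physical exams, haematology, serum chemistry and vital signs were taken at screening (≤72 h pre-dose) and until 72 h after the last dose. Investigators graded AEs for severity and drug relationship; treatment-emergent AEs counted through 72 h post-dose.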
# [5] = infants weighing > 1,000 g, single dose 0.75, 1.5 or 3.0 mg/kg; cited from earlier work
# [6] = overall (7 and 10 mg/kg/day groups), day 4, n=12
smiles,measurement,setting,value
"CCCCCOc1ccc(-c2cc(-c3ccc(C(=O)N[C@H]4C[C@@H](O)[C@@H](O)NC(=O)[C@@H]5[C@@H](O)[C@@H](C)CN5C(=O)[C@H]([C@H](O)CC(N)=O)NC(=O)[C@H]([C@H](O)[C@@H](O)c5ccc(O)c(OS(=O)(=O)O)c5)NC(=O)[C@@H]5C[C@@H](O)CN5C(=O)[C@H]([C@@H](C)O)NC4=O)cc3)no2)cc1 [micafungin] (X1-[Orn(4R-OH,5R-OH)]T[Hyp][hTyr(3S-OH,4S-OH,3'-OSO3H)][Gln(3R-OH)][Pro(3S-OH,4S-Me)]; lactam 1-C)",Average AUC,[1]; 150-mg dose,166.7 µg·h/mL
same,AUC values well tolerated,[1],< 600 µg·h/mL
same,Micafungin clearance in children 2–8 years relative to children ≥ 9 years of age,[2],1.5–2.0 times higher
same,"Median total body clearance adjusted for weight, lower in infants ≥ 1,000 g than in infants < 1,000 g","[3]; 7 mg/kg/day (≥ 1,000 g) vs 10 mg/kg/day (< 1,000 g)",21%
same,AUC0–24 of a single infant (highest observed),"[3]; 7 mg/kg/day group, subject 4, weight 4.5 kg, single infant",643.2 µg·h/mL
same,"CLss/wt, median (range)","[3]; 7 mg/kg/day, IV, day 4, infants ≥ 1,000 g, n=6",0.4 (0.2–0.6) ml/min/kg
same,"Tmax, median (range)","[3]; 10 mg/kg/day, 1-h IV infusion, day 4, infants < 1,000 g, n=6",1.1 (1.0–1.1) h
same,"CLss/wt, median (range)","[3]; 10 mg/kg/day, IV, day 4, infants < 1,000 g, n=6",0.6 (0.4–0.8) ml/min/kg
same,"CLss, median (range)","[3]; 10 mg/kg/day, IV, day 4, infants < 1,000 g, n=6, dose/AUC0–24",0.4 (0.2–0.5) ml/min
same,AUC(0-t),"[3]; human, plasma, iv, 7 mg/kg/day, AUC0–24, mean (SD), 7 mg/kg/day, 1-h IV infusion, day 4, infants ≥ 1,000 g, n=6, plasma, SD",308 µg·h/mL
same,AUC(0-t),"[3]; human, plasma, iv, 7 mg/kg/day, AUC0–24, median (range), 7 mg/kg/day, 1-h IV infusion, day 4, infants ≥ 1,000 g, n=6, plasma",258 µg·h/mL
same,clearance,"[3]; human, plasma, iv, 7 mg/kg/day, CLss, mean (SD), 7 mg/kg/day, IV, day 4, infants ≥ 1,000 g, n=6, dose/AUC0–24, SD",0.9 mL/min
same,clearance,"[3]; human, plasma, iv, 7 mg/kg/day, CLss, median (range), 7 mg/kg/day, IV, day 4, infants ≥ 1,000 g, n=6, dose/AUC0–24",0.7 mL/min
same,clearance,"[3]; human, plasma, iv, 7 mg/kg/day, CLss/wt, mean (SD), 7 mg/kg/day, IV, day 4, infants ≥ 1,000 g, n=6, SD",0.4 mL/min/kg
same,clearance,"[3]; human, plasma, iv, 7 mg/kg/day, CLss/wt, median (range), 7 mg/kg/day, IV, day 4, infants ≥ 1,000 g, n=6",0.45 mL/min/kg
same,Vd,"[3]; human, plasma, iv, 7 mg/kg/day, mean (SD), 7 mg/kg/day, IV, day 4, infants ≥ 1,000 g, n=6, SD",0.391 L/kg
same,Vd,"[3]; human, plasma, iv, 7 mg/kg/day, median (range), 7 mg/kg/day, IV, day 4, infants ≥ 1,000 g, n=6",0.341 L/kg
same,AUC(0-t),"[3]; human, plasma, iv, 10 mg/kg/day, AUC0–24, median (range), 10 mg/kg/day, 1-h IV infusion, day 4, infants < 1,000 g, n=6, plasma",291 µg·h/mL
same,clearance,"[3]; human, plasma, iv, 10 mg/kg/day, CLss, mean (SD), 10 mg/kg/day, IV, day 4, infants < 1,000 g, n=6, dose/AUC0–24, SD",0.4 mL/min
same,clearance,"[3]; human, plasma, iv, 10 mg/kg/day, CLss/wt, mean (SD), 10 mg/kg/day, IV, day 4, infants < 1,000 g, n=6, SD",0.6 mL/min/kg
same,clearance,"[3]; human, plasma, iv, 10 mg/kg/day, CLss/wt, median (range), 10 mg/kg/day, IV, day 4, infants < 1,000 g, n=6",0.57 mL/min/kg
same,Vd,"[3]; human, plasma, iv, 10 mg/kg/day, mean (SD), 10 mg/kg/day, IV, day 4, infants < 1,000 g, n=6, SD",0.51 L/kg
same,Vd,"[3]; human, plasma, iv, 10 mg/kg/day, median (range), 10 mg/kg/day, IV, day 4, infants < 1,000 g, n=6",0.543 L/kg
same,AUC(0-t),"[3]; human, plasma, iv, AUC0–24, mean (SD), overall (7 and 10 mg/kg/day groups), day 4, n=12, plasma, SD",308 µg·h/mL
same,AUC(0-t),"[3]; human, plasma, iv, AUC0–24, median (range), overall (7 and 10 mg/kg/day groups), day 4, n=12, plasma",275 µg·h/mL
same,clearance,"[3]; human, plasma, iv, CLss/wt, mean (SD), overall (7 and 10 mg/kg/day groups), day 4, n=12, SD",0.5 mL/min/kg
same,Tmax,"[3]; human, plasma, iv, Tmax, mean (SD), overall (7 and 10 mg/kg/day groups), day 4, n=12, SD",1.2 h
same,Vd,"[3]; human, plasma, iv, mean (SD), overall (7 and 10 mg/kg/day groups), day 4, n=12, SD",0.45 L/kg
same,Vd,"[3]; human, plasma, iv, median (range), overall (7 and 10 mg/kg/day groups), day 4, n=12",0.503 L/kg
same,"CLss/wt, median (range)",[3]; [6],0.5 (0.2–0.8) ml/min/kg
same,"Tmax, median (range)",[3]; [6],1.1 (1.0–2.1) h
same,"Allergic or histamine-like reactions, infusion-related toxicity, nephrotoxicity or hepatotoxicity",[4]; 7 and 10 mg/kg/day,no instances
same,Changes in AST and ALT from baseline to post-treatment,[4]; 7 and 10 mg/kg/day,minimal
same,Renal toxicity / changes in hematology parameters,[4]; 7 and 10 mg/kg/day,no evidence of renal toxicity or significant changes in hematology parameters
same,Infants with AEs irrespective of causality,"[4]; 7 and 10 mg/kg/day IV, ≥ 4 days, 12/13 infants",92.3%
same,Deaths / discontinuations because of an AE,"[4]; 7 and 10 mg/kg/day, 13 infants",No deaths occurred in this study and no patients withdrew prematurely from the study because of an AE; also recorded: No deaths or discontinuations from treatment occurred
same,Tolerability,"[4]; doses of up to 10 mg/kg/day IV, ≥ 4 days, young infants",well tolerated
same,Infants with serious AEs,"[4]; four infants of 13, two in each treatment group",30.8%
same,Micafungin clearance rate,[5],0.65 mL/min/kg
